Source: ChEMBL document CHEMBL1156597, “Structure-activity relationship of kahalalide F synthetic analogues” (J Med Chem, 2008)

What was measured:
DU-145 = assay: Cytotoxicity against human DU145 cells after 48 hrs by SRB assay; format: functional, cell-based; conditions: Homo sapiens, DU-145, 48 h; for CC50: read-out: LC50 (the source's name)
In short: (§1)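 Cells grown in RPMI 1640 with 10% FBS and penicillin/streptomycin at 37 °C and 5% CO₂, trypsinized, then seeded at 5 × 10³/well. After 18 h drug-free attachment, samples in DMSO/EtOH/PBS (0.5:0.5:99) were added for 48 h continuous exposure. Cells were fixed with cold TCA (1 h, 4 °C) and stained with SRB (10 min). Tris-solubilized stain read at 490 nm. Triplicate wells, mean ± SD; GI₅₀ derived.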

[1] = Cytotoxicity against human HeLa-APL cells after 48 hrs by SRB assay; format: functional; in short: as §1
[2] = Cytotoxicity against human IGROV cells after 48 hrs by SRB assay; format: functional; conditions: for CC50: read-out: LC50 (the source's name); in short: as §1
HeLa = assay: Cytotoxicity against human HeLa cells after 48 hrs by SRB assay; format: functional; conditions: for CC50: read-out: LC50 (the source's name); in short: as §1
LoVo = assay: Cytotoxicity against human LoVo cells after 48 hrs by SRB assay; format: functional; conditions: for CC50: read-out: LC50 (the source's name)
A549 = assay: Cytotoxicity against human A549 cells after 48 hrs by SRB assay; format: functional, cell-based; conditions: Homo sapiens, A549, 48 h; in short: as §1
SK-BR-3 = assay: Cytotoxicity against human SKBR3 cells after 48 hrs by SRB assay; format: functional; conditions: SK-BR-3, 48 h; for GI50: read-out: GI50; for CC50: read-out: LC50 (the source's name); in short: as §1
[3] = Cytotoxicity against human IGROV-ET cells after 48 hrs by SRB assay; format: functional; conditions: for CC50: read-out: LC50 (the source's name); in short: as §1
LNCaP = assay: Cytotoxicity against human LNcaP cells after 48 hrs by SRB assay; format: functional; conditions: for CC50: read-out: LC50 (the source's name); in short: as §1
SK-MEL-28 = assay: Cytotoxicity against human SK-MEL-28 cells after 48 hrs by SRB assay; format: functional, cell-based; conditions: Homo sapiens, SK-MEL-28, 48 h; for CC50: read-out: LC50 (the source's name); in short: as §1
PANC-1 = assay: Cytotoxicity against human PANC1 cells after 48 hrs by SRB assay; format: functional; conditions: PANC-1, 48 h; for CC50: read-out: LC50 (the source's name); in short: as §1
K562 = assay: Cytotoxicity against human K562 cells after 48 hrs by SRB assay; format: functional; conditions: K562, 48 h; for CC50: read-out: LC50 (the source's name); in short: as §1
HT-29 = assay: Cytotoxicity against human HT29 cells after 48 hrs by SRB assay; format: functional, cell-based; conditions: Homo sapiens, HT-29, 48 h; for CC50: read-out: LC50 (the source's name); in short: as §1

SMILES | GI50 (DU-145; read-out: GI50) [µM] | CC50 (DU-145) [µM] | GI50 [1] [µM] | LC50 (concentration giving 50% net cell kill) [1] [µM] | TGI [1] [µM] | GI50 [2] [µM] | GI50 ([2]; read-out: GI50) [µM] | CC50 [2] [µM] | GI50 (HeLa) [µM] | TGI (HeLa) [µM] | CC50 (HeLa) [µM] | GI50 (LoVo) [µM] | TGI (LoVo) [µM] | CC50 (LoVo) [µM] | LC50 (A549) [µM] | GI50 (A549; read-out: GI50) [µM] | TGI (SK-BR-3) [µM] | GI50 (SK-BR-3) [µM] | CC50 (SK-BR-3) [µM] | GI50 [3] [µM] | also measured
C/C=C1\NC(=O)[C@H](Cc2ccccc2)NC(=O)[C@@H](C(C)C)NC(=O)[C@@H]([C@H](C)CC)NC(=O)[C@H](NC(=O)[C@H](NC(=O)[C@H](CCCN)NC(=O)[C@H]2CCCN2C(=O)[C@H](NC(=O)[C@H](Cc2ccccc2)NC(=O)[C@@H](NC(=O)[C@H](NC(=O)CCCC(C)C)C(C)C)[C@@H](C)O)C(C)C)[C@H](C)CC)[C@H](C)OC(=O)[C@H](C(C)C)NC1=O | 0.612 | 0.785 | 0.816 | 0.768 | 0.795 | 0.25 | 0.337 | 0.343 | 0.432 | 0.542 | 0.607 | 0.29 | 0.31 | 0.333 | 0.96 | 0.722 | 0.323 | 0.325 | 0.26 | 0.184 | GI50 (DU-145): 0.752 µM; GI50 (A549): 0.875 µM; GI50 ([3]; read-out: GI50): 0.194 µM; CC50 [3]: 0.262 µM; GI50 (LNCaP): 0.857 µM; TGI (LNCaP): 0.941 µM; CC50 (LNCaP): 1.03 µM; GI50 (SK-MEL-28): 0.739 µM; GI50 (SK-MEL-28; read-out: GI50): 0.73 µM; CC50 (SK-MEL-28): 0.76 µM; GI50 (PANC-1): 2.54 µM; TGI (PANC-1): 3.53 µM; CC50 (PANC-1): 2.45 µM; GI50 (K562): 1.74 µM; TGI (K562): 1.56 µM; CC50 (K562): 1.38 µM; CC50 (HT-29): 0.0695 µM
C/C=C1\NC(=O)[C@H](Cc2ccccc2)NC(=O)[C@@H](C(C)C)NC(=O)[C@@H]([C@H](C)CC)NC(=O)[C@H](NC(=O)[C@H](NC(=O)[C@H](CCCN)NC(=O)[C@H]2CCCN2C(=O)[C@H](NC(=O)[C@@H](NC(=O)[C@@H](NC(=O)[C@H](NC(=O)Cc2cc(F)cc(F)c2)C(C)C)[C@@H](C)O)C(C)C)C(C)C)[C@H](C)CC)[C@H](C)OC(=O)[C@H](C(C)C)NC1=O | 1.84 | 1.6 | 2.02 | 1.29 | 2.96 | 0.692 | 1.37 | 0.426 | 1.41 | 1.35 | 1.01 | 0.794 | 1.48 | 2.2 | 1.12 | 1.62 | 1.71 | 1.27 | 1.49 | 0.679 | TGI (DU-145): 3.69 µM; TGI (A549): 1.35 µM; GI50 ([3]; read-out: GI50): 0.889 µM; CC50 [3]: 0.52 µM; GI50 (LNCaP): 1.65 µM; TGI (LNCaP): 3.14 µM; CC50 (LNCaP): 1.49 µM; TGI (SK-MEL-28): 2.93 µM; GI50 (SK-MEL-28; read-out: GI50): 2.34 µM; CC50 (SK-MEL-28): 1.4 µM; CC50 (PANC-1): 2.46 µM; CC50 (K562): 2.37 µM; CC50 (HT-29): 0.556 µM
C/C=C1\NC(=O)[C@H](Cc2ccccc2)NC(=O)[C@@H](C(C)C)NC(=O)[C@@H]([C@H](C)CC)NC(=O)[C@H](NC(=O)[C@H](NC(=O)[C@H](CCCN)NC(=O)[C@H]2CCCN2C(=O)[C@H](NC(=O)[C@@H](NC(=O)[C@@H](NC(=O)[C@H](NC(=O)c2ccccc2)C(C)C)[C@@H](C)O)C(C)C)C(C)C)[C@H](C)CC)[C@H](C)OC(=O)[C@H](C(C)C)NC1=O | 1.21 | 1.04 | 1.04 | 0.834 | 0.934 | 0.565 | 0.997 | 3.91 | 1.21 | 0.945 | 0.732 | 0.353 | 0.423 | 0.573 | 1.12 | 1.32 | 1.36 | 0.874 | 1.39 | 0.521 | TGI (DU-145): 1.12 µM; TGI (A549): 1.22 µM; GI50 ([3]; read-out: GI50): 0.627 µM; CC50 [3]: 0.436 µM; GI50 (LNCaP): 1.19 µM; TGI (LNCaP): 1.37 µM; CC50 (LNCaP): 1.54 µM; TGI (SK-MEL-28): 1.01 µM; GI50 (SK-MEL-28; read-out: GI50): 1.12 µM; CC50 (SK-MEL-28): 0.901 µM; GI50 (PANC-1): 5.38 µM; TGI (PANC-1): 4.94 µM; CC50 (PANC-1): 2.54 µM; GI50 (K562): 0.431 µM; TGI (K562): 1.51 µM; CC50 (K562): 2.45 µM; CC50 (HT-29): 0.508 µM
C/C=C1\NC(=O)[C@H](Cc2ccccc2)NC(=O)[C@@H](C(C)C)NC(=O)[C@@H]([C@H](C)CC)NC(=O)[C@H](NC(=O)[C@H](NC(=O)[C@H](CCCC[N+](C)(C)C)NC(=O)[C@H]2CCCN2C(=O)[C@H](NC(=O)[C@@H](NC(=O)[C@@H](NC(=O)[C@H](NC(=O)CC[C@@H](C)CC)C(C)C)[C@@H](C)O)C(C)C)C(C)C)[C@H](C)CC)[C@H](C)OC(=O)[C@H](C(C)C)NC1=O | 1.02 | 0.88 | 1.11 | 0.859 | 0.979 | 0.47 | 0.612 | 0.391 | 0.943 | 0.809 | 0.689 | 0.361 | 0.353 | 0.347 | 1.12 | 1.39 | 0.363 | 0.372 | 0.369 | 0.532 | GI50 (DU-145): 0.948 µM; TGI (A549): 1.24 µM; GI50 ([3]; read-out: GI50): 0.639 µM; CC50 [3]: 0.446 µM; GI50 (LNCaP): 1.06 µM; TGI (LNCaP): 1.06 µM; CC50 (LNCaP): 1.06 µM; GI50 (SK-MEL-28): 0.979 µM; GI50 (SK-MEL-28; read-out: GI50): 1.11 µM; CC50 (SK-MEL-28): 0.863 µM; GI50 (PANC-1): 4.16 µM; TGI (PANC-1): 4.73 µM; CC50 (PANC-1): 2.44 µM; GI50 (K562): 1.84 µM; TGI (K562): 3.31 µM; CC50 (K562): 2.34 µM; GI50 (HT-29): 0.786 µM; TGI (HT-29): 0.754 µM; CC50 (HT-29): 0.476 µM
